For 7 compounds, Ki, EC50 and Emax results are on record in ChEMBL document CHEMBL3576771, “Molecular determinants of biased agonism at the dopamine D₂ receptor” (J Med Chem, 2015).

One assay deals with D(1A) dopamine receptor (Homo sapiens, UniProt P21728). In words: Displacement of [3H]SCH23390 from human dopamine D1 receptor transfected in HEK293 cells after 1 hr by scintillation counting analysis. The format is cell-based. (Displacement assays read how much labelled ligand stays bound in the presence of the test substance.)
D(1A) dopamine receptor, sequence (P21728 whole entry): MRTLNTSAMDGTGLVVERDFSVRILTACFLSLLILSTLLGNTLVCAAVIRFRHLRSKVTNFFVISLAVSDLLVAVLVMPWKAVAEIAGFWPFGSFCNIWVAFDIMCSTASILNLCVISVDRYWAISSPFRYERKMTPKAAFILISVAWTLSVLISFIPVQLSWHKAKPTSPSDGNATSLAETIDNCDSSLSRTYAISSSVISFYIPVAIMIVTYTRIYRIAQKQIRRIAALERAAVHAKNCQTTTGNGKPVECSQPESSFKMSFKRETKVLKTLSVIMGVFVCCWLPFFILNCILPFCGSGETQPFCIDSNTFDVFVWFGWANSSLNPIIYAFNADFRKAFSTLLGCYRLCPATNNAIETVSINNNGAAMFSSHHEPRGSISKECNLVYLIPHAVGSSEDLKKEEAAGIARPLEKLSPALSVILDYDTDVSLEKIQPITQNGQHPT
The target in a further assay is D(1B) dopamine receptor (Homo sapiens, UniProt P21918). In words: Displacement of [3H]SCH23390 from human dopamine D5 receptor transfected in HEK293 cells after 1 hr by scintillation counting analysis. The format is cell-based.
D(1B) dopamine receptor, sequence (P21918 whole entry): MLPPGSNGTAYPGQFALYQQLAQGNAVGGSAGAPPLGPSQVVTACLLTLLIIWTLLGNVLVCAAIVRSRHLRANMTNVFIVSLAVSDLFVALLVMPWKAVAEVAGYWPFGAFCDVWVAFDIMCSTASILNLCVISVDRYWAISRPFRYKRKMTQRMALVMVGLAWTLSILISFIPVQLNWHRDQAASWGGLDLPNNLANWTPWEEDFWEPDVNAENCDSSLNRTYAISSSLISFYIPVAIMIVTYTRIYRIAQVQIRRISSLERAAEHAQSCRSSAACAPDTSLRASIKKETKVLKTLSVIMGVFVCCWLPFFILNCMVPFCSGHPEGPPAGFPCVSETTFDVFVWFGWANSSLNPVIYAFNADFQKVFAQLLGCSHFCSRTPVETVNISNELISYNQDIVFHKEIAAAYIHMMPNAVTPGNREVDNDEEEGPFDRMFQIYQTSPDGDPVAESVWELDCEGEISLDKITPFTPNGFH
The target of assay [1] is T1, D(2) dopamine receptor (Homo sapiens, UniProt P14416). In words: Displacement of [3H]spiperone from human dopamine D2L receptor transfected in CHO cells after 1 hr by scintillation counting analysis. Type of assay: cell-based.
T1 sequence (P14416 whole entry): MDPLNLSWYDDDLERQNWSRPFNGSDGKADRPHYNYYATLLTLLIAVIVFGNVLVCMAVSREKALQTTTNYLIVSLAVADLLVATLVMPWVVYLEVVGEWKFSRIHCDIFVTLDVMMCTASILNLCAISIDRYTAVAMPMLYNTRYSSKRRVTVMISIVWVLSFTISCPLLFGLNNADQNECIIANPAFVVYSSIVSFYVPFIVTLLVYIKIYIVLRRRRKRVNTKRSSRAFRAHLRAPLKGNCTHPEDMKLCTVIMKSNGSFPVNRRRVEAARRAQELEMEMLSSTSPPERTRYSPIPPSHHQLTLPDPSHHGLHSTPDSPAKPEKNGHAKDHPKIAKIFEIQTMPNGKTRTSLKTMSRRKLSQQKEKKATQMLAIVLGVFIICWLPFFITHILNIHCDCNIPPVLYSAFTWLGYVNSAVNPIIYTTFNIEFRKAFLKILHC
For assay [2], the target named is T1, D(2) dopamine receptor. In words: Displacement of [3H]spiperone from human dopamine D2S receptor transfected in CHO cells after 1 hr by scintillation counting analysis. Type of assay: cell-based.
In the next assay the target is D(3) dopamine receptor (Homo sapiens, UniProt P35462). In words: Displacement of [3H]spiperone from human dopamine D3 receptor transfected in CHO cells after 1 hr by scintillation counting analysis. The format is cell-based.
D(3) dopamine receptor, sequence (P35462 whole entry): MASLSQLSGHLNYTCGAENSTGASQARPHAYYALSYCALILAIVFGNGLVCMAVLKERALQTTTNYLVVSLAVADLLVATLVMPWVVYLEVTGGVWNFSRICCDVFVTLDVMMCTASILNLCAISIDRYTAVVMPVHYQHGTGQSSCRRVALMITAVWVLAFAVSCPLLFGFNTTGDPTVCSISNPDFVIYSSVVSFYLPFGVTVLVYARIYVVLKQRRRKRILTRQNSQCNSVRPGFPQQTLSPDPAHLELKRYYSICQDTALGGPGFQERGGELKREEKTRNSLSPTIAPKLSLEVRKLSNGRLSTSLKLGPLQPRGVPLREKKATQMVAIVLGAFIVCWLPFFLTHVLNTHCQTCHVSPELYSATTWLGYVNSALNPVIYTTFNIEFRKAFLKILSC
The target in another assay is T2, D(4) dopamine receptor (Homo sapiens, UniProt P21917).
T2 sequence (P21917 whole entry): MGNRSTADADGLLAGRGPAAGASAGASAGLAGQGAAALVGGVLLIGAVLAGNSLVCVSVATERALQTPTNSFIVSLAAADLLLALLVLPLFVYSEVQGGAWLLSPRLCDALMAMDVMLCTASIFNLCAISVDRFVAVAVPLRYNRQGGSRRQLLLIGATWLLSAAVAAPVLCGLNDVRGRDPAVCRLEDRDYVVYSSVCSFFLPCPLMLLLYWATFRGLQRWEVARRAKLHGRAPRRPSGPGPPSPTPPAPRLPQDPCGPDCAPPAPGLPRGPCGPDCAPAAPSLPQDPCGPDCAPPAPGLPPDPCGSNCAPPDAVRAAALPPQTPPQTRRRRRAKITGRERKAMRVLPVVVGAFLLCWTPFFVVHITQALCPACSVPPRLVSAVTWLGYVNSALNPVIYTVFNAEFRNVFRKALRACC
In words: Displacement of [3H]spiperone from human dopamine D4.4 receptor transfected in CHO cells after 1 hr by scintillation counting analysis. The format is cell-based.

Assay [3] is described as follows: Displacement of [3H]WAY100635 from poricne cerebral cortex 5-HT1A receptor by scintillation counting analysis. The format is tissue-based, Sus scrofa.
Assay [4] concerns the target 5-hydroxytryptamine receptor 2A (Homo sapiens, UniProt P28223). In words: Displacement of [3H]ketanserin from human 5-HT2A receptor transfected in HEK293 cells by scintillation counting analysis. The format is cell-based.
The nature of assay [5]: Displacement of [3H]prazosin from poricne cerebral cortex alpha1 adrenergic receptor by scintillation counting analysis. The format is tissue-based, Sus scrofa.
Assay [6] addresses T1, D(2) dopamine receptor. In words: Intrinsic activity at human dopamine D2S receptor expressed in HEK293 cells co-transfected with Galpha0i assessed as [35S]GTPgammaS binding after 30 mins by [35S]GTPgammaS incorporation assay. The format is functional, cell-based.
Assay [7] concerns the target T1, D(2) dopamine receptor. In words: Intrinsic activity at human dopamine D2S receptor expressed in HEK293 cells co-transfected with Galpha0i assessed as [35S]GTPgammaS binding after 30 mins by [35S]GTPgammaS incorporation assay relative to quinpirole. Type of assay: functional, cell-based. The method, boiled down: (§1)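 HEK293 membranes cotransfected with D2L or D2S plus PTX-insensitive Gαo1; 30 μg/mL protein with compounds and 10 μM GDP preincubated 30 min, 37 °C; then 0.10 nM [35S]GTPγS for 30 min, 37 °C; GF/B filtration.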
Background: Binding of GTPγS marks nucleotide exchange on a G protein.

The target of assay [8] is T1, D(2) dopamine receptor. In words: Intrinsic activity at human dopamine D2S receptor expressed in HEK293 cells co-transfected with Galphai2 assessed as [35S]GTPgammaS binding after 30 mins by [35S]GTPgammaS incorporation assay. The format is functional, cell-based.
The target in assay [9] is T1, D(2) dopamine receptor. In words: Intrinsic activity at human dopamine D2S receptor expressed in HEK293 cells co-transfected with Galphai2 assessed as [35S]GTPgammaS binding after 30 mins by [35S]GTPgammaS incorporation assay relative to quinpirole. Type of assay: functional, cell-based. Conditions: in the assay text read “after 75 mins” for “after 30 mins”. Put shortly:
(§2)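 Membranes from HEK293 cells cotransfected with D2L or D2S and PTX-insensitive Gαi2; 30 μg/mL protein, 10 μM GDP and compounds preincubated 30 min at 37 °C, then 0.10 nM [35S]GTPγS added for 75 min at 37 °C; filtration.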

The target of assay [10] is T1, D(2) dopamine receptor. In words: Intrinsic activity at human dopamine D2L receptor expressed in HEK293 cells co-transfected with Galpha0i assessed as [35S]GTPgammaS binding after 30 mins by [35S]GTPgammaS incorporation assay. Type of assay: functional, cell-based.
The target in assay [11] is T1, D(2) dopamine receptor. In words: Intrinsic activity at human dopamine D2L receptor expressed in HEK293 cells co-transfected with Galpha0i assessed as [35S]GTPgammaS binding after 30 mins by [35S]GTPgammaS incorporation assay relative to quinpirole. The format is functional, cell-based. The method, boiled down: as §1
The target in assay [12] is T1, D(2) dopamine receptor. In words: Intrinsic activity at human dopamine D2L receptor expressed in HEK293 cells co-transfected with Galphai2 assessed as [35S]GTPgammaS binding after 30 mins by [35S]GTPgammaS incorporation assay. The format is functional, cell-based.
In assay [13] the target is T1, D(2) dopamine receptor. In words: Intrinsic activity at human dopamine D2L receptor expressed in HEK293 cells co-transfected with Galphai2 assessed as [35S]GTPgammaS binding after 30 mins by [35S]GTPgammaS incorporation assay relative to quinpirole. The following applies: in the assay text read “after 75 mins” for “after 30 mins”. Type of assay: functional, cell-based. Put shortly:
as §2

Assay [14] concerns the target T1, D(2) dopamine receptor. In words: Agonist activity at ARMS2-PK2-tagged human dopamine D2S receptor expressed in HEK293 cells co-expressing (EA)-tagged beta arrestin fusion protein assessed as recruitment of beta-arrestin-2 after 5 hrs by chemiluminescence assay. Type of assay: cell-based.
Assay [15] has as its target T1, D(2) dopamine receptor. In words: Agonist activity at ARMS2-PK2-tagged human dopamine D2S receptor expressed in HEK293 cells co-expressing (EA)-tagged beta arrestin fusion protein assessed as recruitment of beta-arrestin-2 after 5 hrs by chemiluminescence assay relative to quinpirole. The format is cell-based. The method, boiled down: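 Transient transfection of D2S (ProLink-tagged) into HEK293 cells stably expressing EA-tagged β-arrestin-2; 5000 cells seeded, 24 h.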

Assay [16] has as its target D(1A) dopamine receptor (Sus scrofa) (UniProt P50130). In words: Displacement of [3H]SCH23390 from porcine dopamine D1 receptor in striatal membranes after 1 hr by scintillation counting analysis.

5-hydroxytryptamine receptor 2A, sequence (P28223 whole entry): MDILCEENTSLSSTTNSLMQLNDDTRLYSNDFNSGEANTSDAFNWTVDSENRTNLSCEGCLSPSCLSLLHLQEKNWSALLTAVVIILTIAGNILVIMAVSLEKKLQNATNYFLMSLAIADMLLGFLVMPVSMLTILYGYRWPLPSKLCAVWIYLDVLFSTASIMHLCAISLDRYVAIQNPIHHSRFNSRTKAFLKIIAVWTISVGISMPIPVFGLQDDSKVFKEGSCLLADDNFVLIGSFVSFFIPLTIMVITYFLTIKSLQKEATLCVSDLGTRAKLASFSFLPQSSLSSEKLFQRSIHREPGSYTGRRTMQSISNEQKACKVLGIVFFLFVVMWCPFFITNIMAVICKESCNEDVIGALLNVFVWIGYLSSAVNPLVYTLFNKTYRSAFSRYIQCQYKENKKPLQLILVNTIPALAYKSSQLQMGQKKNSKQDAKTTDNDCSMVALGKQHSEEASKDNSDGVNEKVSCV
D(1A) dopamine receptor (Sus scrofa), sequence (P50130 whole entry, looked up): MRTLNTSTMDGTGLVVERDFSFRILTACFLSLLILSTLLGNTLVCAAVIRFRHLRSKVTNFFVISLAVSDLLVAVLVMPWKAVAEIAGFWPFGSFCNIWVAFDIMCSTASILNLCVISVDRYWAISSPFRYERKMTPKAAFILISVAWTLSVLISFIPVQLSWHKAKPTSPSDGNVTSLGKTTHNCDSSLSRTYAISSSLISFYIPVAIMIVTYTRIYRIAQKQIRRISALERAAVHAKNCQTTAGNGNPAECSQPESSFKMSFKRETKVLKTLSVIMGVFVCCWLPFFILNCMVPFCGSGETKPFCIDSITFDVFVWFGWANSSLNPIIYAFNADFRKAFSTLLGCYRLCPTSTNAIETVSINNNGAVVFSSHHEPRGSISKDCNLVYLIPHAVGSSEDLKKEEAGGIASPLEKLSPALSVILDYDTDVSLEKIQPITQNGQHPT

In the case of `C#CC1=CC[C@H](N(CCC)CCCCNC(=O)c2ccc(OCCCc3cn(CCCC)nn3)c(OC)c2)CO1`, the Ki on D(1A) dopamine receptor was 3900 nM; at D(1B) dopamine receptor it was 48000 nM; at D(2) dopamine receptor [1] it was 4.9 nM; on D(2) dopamine receptor [2] it was 10 nM; on D(3) dopamine receptor, 2.2 nM; at D(4) dopamine receptor, 180 nM. The Ki in assay [3] turned out to be 810 nM; in assay [4] it was 14000 nM; in [5], 860 nM. The EC50 turned out to be 410 nM at D(2) dopamine receptor [6]; 2900 nM at D(2) dopamine receptor [8]; 90 nM on D(2) dopamine receptor [10]; 1900 nM at D(2) dopamine receptor [12]; 480 nM at D(2) dopamine receptor [14]. In addition, the Emax stood at 108% at D(2) dopamine receptor [7]; 89% on D(2) dopamine receptor [9]; 88% on D(2) dopamine receptor [11]; 84% on D(2) dopamine receptor [13]; 101% at D(2) dopamine receptor [15].

Take `CCCCn1cc(CCCOc2ccc(C(=O)NCCCCN(CCC)CCc3ccc(O)c4[nH]c(=O)ccc34)cc2OC)nn1`: the Ki at D(1A) dopamine receptor was 4600 nM; on D(1B) dopamine receptor, 25000 nM; at D(2) dopamine receptor [1], 24 nM; on D(2) dopamine receptor [2], 53 nM; at D(3) dopamine receptor, 1.6 nM; at D(4) dopamine receptor it was 800 nM. Further, the figures for the Ki in [3], in assay [4] and in [5] were 2800 nM, 3600 nM and 2400 nM, respectively. Moreover, the EC50 is 980 nM on D(2) dopamine receptor [6]; 1700 nM at D(2) dopamine receptor [8]; 3800 nM on D(2) dopamine receptor [10]; 7300 nM on D(2) dopamine receptor [12]; 140 nM at D(2) dopamine receptor [14]. Also, the Emax at D(2) dopamine receptor [7] came to 87%; at D(2) dopamine receptor [9], 85%; on D(2) dopamine receptor [11], 82%; at D(2) dopamine receptor [13], 84%; at D(2) dopamine receptor [15], 86%.

As for `CCCCn1cc(CCCOc2ccc(C(=O)NCCCCN(CCC)[C@@H]3CCc4c(O)cccc4C3)cc2OC)nn1`, the Ki on D(1A) dopamine receptor amounted to 23000 nM; on D(1B) dopamine receptor, 21000 nM; at D(2) dopamine receptor [1] it was 18 nM; at D(2) dopamine receptor [2], 30 nM; at D(3) dopamine receptor, 1.2 nM; on D(4) dopamine receptor, 290 nM. The results for the Ki in [3], in assay [4] and in [5] were 200 nM, 1000 nM and 480 nM, respectively. Besides, the EC50 is 830 nM on D(2) dopamine receptor [6], 530 nM at D(2) dopamine receptor [10] and 30 nM at D(2) dopamine receptor [14]. In addition, the maximal response (Emax) at D(2) dopamine receptor [7] is 27%; at D(2) dopamine receptor [9], below 5%; on D(2) dopamine receptor [11], 36%; on D(2) dopamine receptor [13], below 5%; on D(2) dopamine receptor [15], 56%.

Turning to `C#CC1=CC[C@H](N(CCC)CCCCNC(=O)c2ccc(-c3ccccc3)cc2)CC1`, the inhibition constant (Ki) on D(4) dopamine receptor stood at 60 nM; in assay [3], 110 nM; in [4] it was 28000 nM; in assay [5], 1800 nM; in assay [16] it was 18000 nM. For the same compound, the Emax at D(2) dopamine receptor [7] turned out to be 100%; at D(2) dopamine receptor [13], 73%; at D(2) dopamine receptor [15] it was 93%.

As for `C#CC1=CC[C@@H](N(CCC)CCCCNC(=O)c2ccc(OCCCc3cn(CCCC)nn3)c(OC)c2)CO1`, the Ki at D(1A) dopamine receptor stood at 2600 nM; at D(1B) dopamine receptor it was 24000 nM; on D(2) dopamine receptor [1] it was 1.6 nM; on D(2) dopamine receptor [2], 2.9 nM; at D(3) dopamine receptor, 0.63 nM; on D(4) dopamine receptor, 30 nM. Also, the values for the inhibition constant (Ki) in assay [3], in [4] and in assay [5] were 130 nM, 8000 nM and 1000 nM, respectively. Further, the 50% effective concentration (EC50) was found to be 110 nM on D(2) dopamine receptor [6]; 660 nM at D(2) dopamine receptor [8]; 52 nM at D(2) dopamine receptor [10]; 28 nM on D(2) dopamine receptor [12]; 380 nM on D(2) dopamine receptor [14]. The maximal effect (Emax) on D(2) dopamine receptor [7] stood at 92%; on D(2) dopamine receptor [9], 94%; on D(2) dopamine receptor [11] it was 99%; at D(2) dopamine receptor [13], 61%; on D(2) dopamine receptor [15], 88%.

Regarding `C#CC1=CC[C@@H](N(CCC)CCCCNC(=O)c2ccc(-c3ccccc3)cc2)CC1`, the inhibition constant Ki on D(4) dopamine receptor came out at 30 nM; in assay [3], 160 nM; in assay [4] it was 9000 nM; in assay [5] it was 620 nM; in [16], 13000 nM. The Emax at D(2) dopamine receptor [7] amounted to 104%; on D(2) dopamine receptor [9], 100%; at D(2) dopamine receptor [11] it was 92%; on D(2) dopamine receptor [15], 93%.

In the case of `CCCCn1cc(CCCOc2ccc(C(=O)NCCCCN(CCC)[C@H]3CCc4c(O)cccc4C3)cc2OC)nn1`, the Ki at D(1A) dopamine receptor amounted to 2900 nM; at D(1B) dopamine receptor it was 700 nM; on D(2) dopamine receptor [1], 0.47 nM; on D(2) dopamine receptor [2] it was 0.54 nM; at D(3) dopamine receptor, 0.21 nM; at D(4) dopamine receptor, 9.4 nM. For the same compound, the figures for the inhibition constant Ki in [3], in assay [4] and in assay [5] were 22 nM, 710 nM and 85 nM, respectively. For the same compound, the EC50 on D(2) dopamine receptor [6] was 2.1 nM; at D(2) dopamine receptor [8], 4 nM; at D(2) dopamine receptor [10], 3.1 nM; on D(2) dopamine receptor [12] it was 2.9 nM; at D(2) dopamine receptor [14], 1.4 nM. The maximal response (Emax) on D(2) dopamine receptor [7] was 110%; at D(2) dopamine receptor [9], 97%; at D(2) dopamine receptor [11], 90%; on D(2) dopamine receptor [13], 99%; on D(2) dopamine receptor [15], 94%.

As usually defined, the Ki is a measure of affinity in units of concentration, obtained from inhibition or displacement. A high value points to a looser hold on the target. A word on the EC50: it is the concentration that produces a half-maximal response. As usually defined, the Emax is the size of the effect at its maximum, as opposed to the concentration needed.
